According to ChEMBL document CHEMBL2021785, “Compounds of Alpinia katsumadai as potential efflux inhibitors in Mycobacterium smegmatis” (2012):
Converted amounts (≈) assume the structure as drawn.

Tests used:
[1] = tested on: Mycolicibacterium smegmatis MC2 155; test: Inhibition of Multidrug resistance efflux pump in Mycobacterium smegmatis mc2 155 assessed as EtBr accumulation measuring relative fluorescence at half the MIC measured for 60 mins by spectrophotometry relative to control
Method in brief: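 Overnight 7H9/ADC culture (37 °C, 100 rpm) centrifuged and resuspended in PBS with 0.05% Tween 80 to OD600 0.4. Cells mixed 1:1 with test solutions containing 0.5 mg/L EtBr and 0.4% glucose, compounds from MIC down to 1/16 MIC. Fluorescence (ex 531/em 590 nm) read every 50 s at 37 °C for 60 min; repeated at least three times.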

[2] = tested on: Mycolicibacterium smegmatis MC2 155; test: Inhibition of Multidrug resistance efflux pump in Mycobacterium smegmatis mc2 155 assessed as modulation of EtBr-mediated antibacterial activity measuring reduction in MIC at 1/2 of MIC after 72 hrs by MTT assay relative to control
Method in brief: (§1)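 Checkerboard-type modulation by broth dilution in MHB with DMSO-dissolved modulators: either modulator held constant (half its MIC) with two-fold serially diluted antibiotic/EtBr, or antibiotic fixed with modulator serially diluted. Final inoculum 5 × 10^5 cfu/mL, 37 °C, 72 h, MTT read-out. Modulation factor quantifies shift in antibiotic/EtBr MIC; FICI assesses combination effect.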

[3] = tested on: Mycolicibacterium smegmatis MC2 155; test: Inhibition of Multidrug resistance efflux pump in Mycobacterium smegmatis mc2 155 assessed as modulation of rifampicin-mediated antibacterial activity measuring ratio of rifampicin MIC to rifampicin and compound MIC at 64 mg/L after 72 hrs by MTT assay; method in brief: as §1
[4] = tested on: Mycolicibacterium smegmatis MC2 155; test: Inhibition of Multidrug resistance efflux pump in Mycobacterium smegmatis mc2 155 assessed as modulation of rifampicin-mediated antibacterial activity measuring fractional inhibitory concentration index at 64 mg/L after 72 hrs by MTT assay; method in brief: as §1
[5] = tested on: Mycolicibacterium smegmatis MC2 155; test: Inhibition of Multidrug resistance efflux pump in Mycobacterium smegmatis mc2 155 assessed as modulation of ethambutol-mediated antibacterial activity measuring ratio of ethambutol MIC to ethambutol and compound MIC at 64 mg/L after 72 hrs by MTT assay; method in brief: as §1
[6] = tested on: Mycolicibacterium smegmatis MC2 155; test: Inhibition of Multidrug resistance efflux pump in Mycobacterium smegmatis mc2 155 assessed as modulation of ciprofloxacin-mediated antibacterial activity measuring ratio of ciprofloxacin MIC to ciprofloxacin and compound MIC at 64 mg/L after 72 hrs by MTT assay; method in brief: as §1
[7] = tested on: Mycolicibacterium smegmatis MC2 155; test: Inhibition of Multidrug resistance efflux pump in Mycobacterium smegmatis mc2 155 assessed as modulation of EtBr-mediated antibacterial activity measuring fractional inhibitory concentration index at 64 mg/L after 72 hrs by MTT assay; method in brief: as §1
[8] = tested on: Mycolicibacterium smegmatis MC2 155; test: Inhibition of Multidrug resistance efflux pump in Mycobacterium smegmatis mc2 155 assessed as modulation of rifampicin-mediated antibacterial activity measuring reduction in MIC at 1/2 of MIC after 72 hrs by MTT assay relative to control; method in brief: as §1
[9] = tested on: Mycolicibacterium smegmatis; test: Antibacterial activity against Mycobacterium smegmatis mc2 155 after 72 hrs by MTT assay; type: functional; conditions: str. MC2 155, 72 h
Method in brief: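 Broth dilution in Mueller-Hinton broth; compounds dissolved in DMSO, two-fold serial dilutions; inoculum adjusted to McFarland 0.5 and diluted to final 5 × 10^5 cfu/mL; cells pre-grown on Columbia blood agar with 5% horse blood, 37 °C, 72 h. Plates incubated 37 °C for 72 h; MIC read after MTT as lowest concentration inhibiting growth.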

[10] = tested on: Mycolicibacterium smegmatis MC2 155; test: Inhibition of Multidrug resistance efflux pump in Mycobacterium smegmatis mc2 155 assessed as modulation of isoniazid-mediated antibacterial activity measuring ratio of isoniazid MIC to isoniazid and compound MIC at 64 mg/L after 72 hrs by MTT assay; method in brief: as §1
[11] = tested on: Mycolicibacterium smegmatis MC2 155; test: Inhibition of Multidrug resistance efflux pump in Mycobacterium smegmatis mc2 155 assessed as modulation of EtBr-mediated antibacterial activity measuring ratio of EtBr MIC to EtBr and compound MIC at 64 mg/L after 72 hrs by MTT assay; method in brief: as §1
[12] = tested on: Mycolicibacterium smegmatis MC2 155; test: Inhibition of Multidrug resistance efflux pump in Mycobacterium smegmatis mc2 155 assessed as inhibition of EtBr efflux measuring normalized fluorescence at half the MIC measured for 60 mins by spectrophotometry relative to control
[13] = tested on: Mycolicibacterium smegmatis MC2 155; test: Inhibition of Multidrug resistance efflux pump in Mycobacterium smegmatis mc2 155 assessed as modulation of isoniazid-mediated antibacterial activity measuring ratio of isoniazid MIC to isoniazid and compound MIC at 2 mg/L after 72 hrs by MTT assay; method in brief: as §1
[14] = tested on: Mycolicibacterium smegmatis MC2 155; test: Inhibition of Multidrug resistance efflux pump in Mycobacterium smegmatis mc2 155 assessed as modulation of EtBr-mediated antibacterial activity measuring ratio of EtBr MIC to EtBr and compound MIC at 2 mg/L after 72 hrs by MTT assay; method in brief: as §1
[15] = tested on: Mycolicibacterium smegmatis MC2 155; test: Inhibition of Multidrug resistance efflux pump in Mycobacterium smegmatis mc2 155 assessed as modulation of rifampicin-mediated antibacterial activity measuring ratio of rifampicin MIC to rifampicin and compound MIC at 2 mg/L after 72 hrs by MTT assay; method in brief: as §1
[16] = tested on: Mycolicibacterium smegmatis MC2 155; test: Inhibition of Multidrug resistance efflux pump in Mycobacterium smegmatis mc2 155 assessed as modulation of isoniazid-mediated antibacterial activity measuring ratio of isoniazid MIC to isoniazid and compound MIC at 32 mg/L after 72 hrs by MTT assay; method in brief: as §1
[17] = tested on: Mycolicibacterium smegmatis MC2 155; test: Inhibition of Multidrug resistance efflux pump in Mycobacterium smegmatis mc2 155 assessed as modulation of ethambutol-mediated antibacterial activity measuring ratio of ethambutol MIC to ethambutol and compound MIC at 32 mg/L after 72 hrs by MTT assay; method in brief: as §1
[18] = tested on: Mycolicibacterium smegmatis MC2 155; test: Inhibition of Multidrug resistance efflux pump in Mycobacterium smegmatis mc2 155 assessed as modulation of ciprofloxacin-mediated antibacterial activity measuring ratio of ciprofloxacin MIC to ciprofloxacin and compound MIC at 32 mg/L after 72 hrs by MTT assay; method in brief: as §1
[19] = tested on: Mycolicibacterium smegmatis MC2 155; test: Inhibition of Multidrug resistance efflux pump in Mycobacterium smegmatis mc2 155 assessed as modulation of rifampicin-mediated antibacterial activity measuring fractional inhibitory concentration index at 32 mg/L after 72 hrs by MTT assay; method in brief: as §1
[20] = tested on: Mycolicibacterium smegmatis MC2 155; test: Inhibition of Multidrug resistance efflux pump in Mycobacterium smegmatis mc2 155 assessed as modulation of EtBr-mediated antibacterial activity measuring ratio of EtBr MIC to EtBr and compound MIC at 32 mg/L after 72 hrs by MTT assay; method in brief: as §1
[21] = tested on: Mycolicibacterium smegmatis MC2 155; test: Inhibition of Multidrug resistance efflux pump in Mycobacterium smegmatis mc2 155 assessed as modulation of rifampicin-mediated antibacterial activity measuring ratio of rifampicin MIC to rifampicin and compound MIC at 32 mg/L after 72 hrs by MTT assay; method in brief: as §1
[22] = tested on: Mycolicibacterium smegmatis MC2 155; test: Inhibition of Multidrug resistance efflux pump in Mycobacterium smegmatis mc2 155 assessed as modulation of EtBr-mediated antibacterial activity measuring fractional inhibitory concentration index at 32 mg/L after 72 hrs by MTT assay; method in brief: as §1

## O[C@@H](CCc1ccccc1)C[C@H](O)/C=C/c1ccccc1
[1]
  RFU: 16500
[2]
  fold change (FC): 4
[3]
  Ratio: 4
[4]
  fractional inhibitory concentration index (FICI): 0.75
[5]
  Ratio: 2
[6]
  Ratio: 2
[7]
  fractional inhibitory concentration index (FICI): 0.25
[8]
  fold change (FC): 4
[9]
  MIC: ≥ 128 µg/mL
[10]
  Ratio: 2
[11]
  Ratio: 8
[12]
  normalized EtBr fluorescence relative to control: 0.746

## N#CC(C#N)=NNc1cccc(Cl)c1 [CARBONYL CYANIDE M-CHLOROPHENYLHYDRAZONE]
[9]
  MIC: 32 µg/mL (≈ 156 µM)

## COc1ccc(CCN(C)CCCC(C#N)(c2ccc(OC)c(OC)c2)C(C)C)cc1OC (stereo not given) [VERAPAMIL]
[9]
  MIC: 512 µg/mL (≈ 1130 µM)

## NNC(=O)c1ccncc1 [ISONIAZID]
[9]
  MIC: 4 µg/mL (≈ 29.2 µM)

## CCCCCCCCCCCCCCCCCC(=O)O [STEARIC ACID]
[9]
  MIC: ≥ 128 µg/mL
[10]
  Ratio: 0.5
[11]
  Ratio: 1

## CCCCC/C=C\C/C=C\CCCCCCCC(=O)O [LINOLEIC ACID]
[13]
  Ratio: 1
[9]
  MIC: 4 µg/mL (≈ 14.3 µM)
[14]
  Ratio: 2
[15]
  Ratio: 2

## CN(C)CCCN1c2ccccc2Sc2ccc(Cl)cc21 [CHLORPROMAZINE]
[9]
  MIC: 64 µg/mL (≈ 201 µM)

## O=C(CCc1ccccc1)C[C@@H](O)/C=C/c1ccccc1
[1]
  RFU: 15100
[2]
  fold change (FC): 4
[16]
  Ratio: 1
[17]
  Ratio: 1
[18]
  Ratio: 2
[8]
  fold change (FC): 4
[9]
  MIC: 64 µg/mL (≈ 228 µM)
[19]
  fractional inhibitory concentration index (FICI): 0.75
[20]
  Ratio: 8
[12]
  normalized EtBr fluorescence relative to control: 0.72
[21]
  Ratio: 4
[22]
  fractional inhibitory concentration index (FICI): 0.25
